Source: PubChem (several laboratories)
A selection: hits, their analogues and other compounds. The true share with any hit is near 5.1%.
APP 5'UTR act = activates APP 5'UTR luciferase reporter. AID 1276. actives 1% (n = 190,000). SH-SY5Y APP 5'UTR luciferase reporter, luminescence; zero percent = DMSO vehicle wells. activation, % at 2 µM;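 active = activation above a set limit, based on mean plus 3 SD of controls, cut at about 140% in these data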
STAT3 inh = reduces IL-6 driven STAT3 reporter signal. U3A cells, IL-6 STAT3-luciferase reporter, luminescence; host cell line lacks STAT1. inhibition, % at 5.5 µM. actives 0.89% (n = 190,000);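 active = inhibition above the mean inhibition across all screened compounds plus 3 SD, cut at about 44% in these data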;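 note: 0% = DMSO only wells and 100% = 100 µM nifuroxazide control wells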
NF-kB neuron act = raises NF-kB expression in human neuronal cells | NF-kB reporter expression; stronger effect = higher value | fold change at 12.5 µM | actives 1.6% (n = 190,000); in the data active = fold change above about 3.3
STAT1 act = STAT1 signaling activation; NIH 3T3 STAT1-luciferase reporter, IFN-gamma, luminescence; 100% = IFN-gamma alone, no compound; actives 2.6% (n = 200,000); activation (% of control), % at 5.5 µM; AID 932;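 active = activation above the screen-wide mean activation plus 3 SD, cut at about 130% in these data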;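 note: raw ratio to IFN-gamma control signal so 100% means no change and 0% no light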
STAT1 inh = inhibitors of IFN-gamma induced STAT1 signaling; NIH 3T3 STAT1-luciferase reporter, luminescence; inhibition, % at 5.5 µM; actives 0.35% (n = 200,000); AID 920;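 active = inhibition above a set limit, the mean inhibition across all tested compounds plus 3 SD, cut at about 34% in these data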;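 note: 0% = IFN-gamma with DMSO and 100% = IFN-gamma with 300 µM nifuroxazide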
STAT3 activator = activators of IL-6 induced STAT3 signaling; U3A cells, IL-6 STAT3-luciferase reporter, luminescence; 100% = signal with IL-6 EC80 alone; actives 0.91% (n = 190,000); activation (% of control), % at 5.6 µM; AID 871;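 active = activation above the screen-wide mean of compound activation plus 3 SD, cut at about 130% in these data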;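 note: 0% = background luminescence of wells with medium and substrate only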
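Test system: STAT3-luciferase reporter U3A cells; Detection: reporter luminescence signal; Times: 1 h compound pre-exposure, 6 h IL-6 stimulation, 37 °C; Benchmarks: IL-6-only high control; Also added: IL-6 stimulus at 33 ng/mL final.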
STAT1 act conf = confirmation of STAT1 signaling activators; NIH 3T3 STAT1-luciferase reporter, IFN-gamma potentiation, luminescence; 100% = IFN-gamma EC80 alone, no compound; AID 1262; shares compounds with STAT1 act; actives 97% (n = 1,200); activation (% of control), % at 5.7 µM;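 active = activation above a set limit carried over from the earlier primary STAT1 screen, cut at about 140% in these data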;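 note: simple ratio to median IFN-gamma plus DMSO wells so 0% means no light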
NFkB act = activates NF-kappaB, counter-screen to STAT1 activators. shares compounds with STAT1 act. actives 43% (n = 1,200). HEK293T NF-kB luciferase reporter, TNF-alpha stimulated, luminescence; 100% = TNF-alpha with vehicle only. activation (% of control), % at 5.7 µM;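 active = activation above the mean of solvent-only control wells plus 3 SD, set per campaign, cut at about 130% in these data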;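 note: TNF-alpha given at a submaximal dose yielding about 80% of full reporter signal; values are well signal over median control so 100% means no change and 0% no light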
STAT3 act 2 = human STAT3 activation in STAT1 activator counter-screen; actives 46% (n = 1,200); shares compounds with STAT1 act; activation (% of control), % at 5.7 µM; U3A cells STAT3-luciferase reporter, IL-6, luminescence; cells lack STAT1; 100 = IL-6 alone, no compound effect;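 active = activation above the solvent-only control well mean plus 3 SD, set per plate batch, cut at about 110% in these data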;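 note: 0% = no luminescence and 100% = median IL-6 plus DMSO wells; higher means more STAT3 reporter activation so hits are non-selective activators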
Active calls of the source: *; x = no result shown.

SMILES	APP 5'UTR act	STAT3 inh	NF-kB neuron act	STAT1 act	STAT1 inh	STAT3 activator	STAT1 act conf	NFkB act	STAT3 act 2
COc1ccc2nc(SCC(C)=O)c(C#N)cc2c1	138*	1	5.8*	190*	-101	102	312*	139*	93
Cc1ccc(NC(=O)C(=O)NNC(=O)c2cccs2)cc1	14	9	1.4	114	-13	96	x	x	x
O=C(C1=C[C@@H](c2ccc(C(F)(F)F)cc2)C[C@@H](OCc2ccc(CO)cc2)O1)N1CCN(Cc2ccccc2)CC1	-2	x	0.9	95	7	x	x	x	x
CCOc1ccc2nc(-c3ccccc3)nc(SCC(=O)Nc3ncc(C)s3)c2c1	-4	-2	0.94	109	-10	106	x	x	x
CN(C)S(=O)(=O)c1ccc(Cl)c(NC(=O)COC(=O)/C=C/c2ccco2)c1	23	-2	1.3	107	-8	104	x	x	x
CCN(C(=O)COc1cccc2cccnc12)C1CCS(=O)(=O)C1 (stereo not drawn)	-1	1	1.1	102	-2	103	x	x	x
c1ccc(OCCSc2nnnn2-c2ccccc2)cc1	170*	4	6.5*	160*	-66	100	204*	123	117*
CCc1ccc(Nc2ncc3c(n2)CC(C)CC3=O)cc1 (stereo not drawn)	173*	17	3.5*	151*	-58	91	198*	128	107
CCOc1cccc(-c2nc3cc(C)ccc3o2)c1	64	-16	1.8	152*	-57	116	159*	122	128*
O=C(Nc1ccc(S(=O)(=O)Nc2nccs2)cc1)c1ccc(N2C(=O)c3ccccc3C2=O)cc1	2	18	1.1	105	-8	89	x	x	x
COC(=O)c1ccc(/C=N/NC(=O)C(=O)NCc2ccccc2)cc1	-4	0	1.2	104	-2	104	x	x	x
C=CCNc1oc(/C=C/c2ccccc2)nc1C#N	174*	-1	7.2*	155*	-61	111	197*	144*	114*
COC(=O)c1ccccc1NC1CC(=O)N(c2c(C)cccc2C)C1=O (stereo not drawn)	9	-9	1.1	101	-1	106	x	x	x
CO/N=C/c1cccn1-c1nccc(OC)c1C#N	-8	-1	0.92	100	-2	105	x	x	x
COCC(=O)Nc1c(C(=O)Nc2ccc3c(c2)OCCO3)oc2ccccc12	195*	3	2.4	176*	-88	102	176*	140*	104
O/N=C/c1ccc(OCc2ccccc2)c(Cl)c1	117	-9	5.4*	162*	-68	109	203*	134*	119*
COC(=O)c1ccc(-n2c(C)cc(C(=O)CSc3ccc(NC(C)=O)cc3)c2C)cc1	-5	-2	0.92	101	-1	104	x	x	x
CC(C)c1ccc(C2=C(O)c3ccccc3C(=O)C2=O)cc1	5	21	1.6	106	-7	85	x	x	x
Clc1cccc(-c2nnc(-c3ccccc3)o2)c1	136*	36	8.8*	156*	-61	72	209*	117	107
CCc1sc(C(=O)Nc2cccc(C(C)=O)c2)cc1C	14	15	1.7	103	-3	89	x	x	x
CCOC(=O)CSc1nc2cc(OC)ccc2cc1C#N	173*	-2	8.1*	168*	-75	104	259*	145*	112*
